Results on 5 molecules are retold here after PMC7609460 (Heliyon, 2020).

What is called IC50 is the midpoint of a concentration-inhibition curve. Low values mean higher potency, high ones lower potency.

Where only a bound is given, the exact number is not on record here.

Holding throughout (assay type): cell-based
The subject of test [1] is U87MG.ΔEGFR glioblastoma cells. Put plainly: Resazurin reduction assay. Particulars: for IC50: 72 h; for Degree of resistance: ratio IC50 U87MG.ΔEGFR / IC50 U87MG. A digest of the protocol: (§1)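 Resazurin reduction read after 72 h at 37 °C in humidified 5% CO2; fluorescence at 544 nm excitation and 590 nm emission. Test samples were dissolved in DMSO (final ≤0.1%). IC50 is the concentration that gives 50% inhibition of proliferation, derived by linear regression. Degree of resistance is IC50 in the resistant line divided by IC50 in its parental line. Selectivity index is IC50 in AML12 divided by IC50 in HepG2.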
A general note: Alamar Blue is a resazurin reagent that responds to reducing activity.

The subject of test [2] is U87MG glioblastoma cells. Kind of test: Resazurin reduction assay. Particulars: Homo sapiens, U-87 MG, 72 h. A digest of the protocol:
as §1

The test system of test [3] is HCT116 (p53-/-) colon adenocarcinoma cells. Kind of test: Resazurin reduction assay. As to conditions: for IC50: Homo sapiens, HCT-116, 72 h; for Degree of resistance: ratio IC50 HCT116 (p53-/-) / IC50 HCT116 (p53+/+). A digest of the protocol: as §1
In test [4] the test system is CCRF-CEM cells. Put plainly: Cell cycle distribution by flow cytometry. As to conditions: 24 h treatment. A digest of the protocol:
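CCRF-CEM cells (1×10^6) were treated for 24 h under standard culture conditions with various concentrations of test sample, or with DMSO (0.1% final) as control. Cell-cycle phases were read by flow cytometry from propidium iodide fluorescence of individual nuclei. At least three independent experiments, each with three repetitions.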
(In flow cytometry, cells or beads pass a laser one at a time.)

In test [5] the test system is MDA-MB-231-pcDNA breast adenocarcinoma cells. Kind of test: Resazurin reduction assay. Particulars: 72 h. A digest of the protocol:
as §1

Test [6] relates to MDA-MB-231-BCRP breast adenocarcinoma cells. Put plainly: Resazurin reduction assay. Particulars: for IC50: MDA-MB-231/BCRP, 72 h. A digest of the protocol: as §1
Test [7] has as its system CCRF-CEM leukemia cells. Put plainly: Resazurin reduction assay. As to conditions: Homo sapiens, 72 h. A digest of the protocol:
as §1

The subject of test [8] is normal AML12 hepatocytes. Kind of test: Resazurin reduction assay. Particulars: for IC50: Mus musculus, AML12, 72 h; for Selectivity index: ratio IC50 AML12 hepatocytes / IC50 HepG2. A digest of the protocol:
as §1

For test [9], the system named is HepG2 hepatocarcinoma cells. Put plainly: Resazurin reduction assay. Particulars: Homo sapiens, HepG2, 72 h. A digest of the protocol:
as §1

The test system of test [10] is HCT116 (p53+/+) colon cancer cells. Kind of test: Resazurin reduction assay. Particulars: Homo sapiens, HCT-116, 72 h. A digest of the protocol:
as §1

The subject of test [11] is CEM/ADR5000 leukemia cells (P-glycoprotein-overexpressing). Kind of test: Resazurin reduction assay. As to conditions: for IC50: Homo sapiens, ADR5000, 72 h; for Degree of resistance: ratio IC50 CEM/ADR5000 / IC50 CCRF-CEM. A digest of the protocol:
as §1

The test system of test [12] is CCRF-CEM cells. Put plainly: Flow cytometric analysis of ROS production. As to conditions: 24 h, 50 μM, non-treated cells 0.6%.

As to `COc1cccc2c1C(=O)c1c(O)c3c(c(O)c1C2=O)C[C@@](O)(C(=O)CO)C[C@@H]3O[C@H]1C[C@H](N)[C@H](O)[C@H](C)O1` [Doxorubicin, reference compound], the IC50 in test [1] was found to be 0.98 ± 0.07 µM; in test [2], 0.26 ± 0.03 µM; in test [3], 1.78 ± 0.08 µM; in [5] it was 0.13 ± 0.01 µM; in test [6], 0.79 ± 0.08 µM; in test [7], 0.02 µM. In addition, the IC50 in [8] came to 52.9 ± 4.09 µM; in test [9] it was 4.56 ± 0.48 µM. Further, the results for the Degree of resistance in [1], in test [3] and in test [6] (ratio IC50 MDA-MB-231-BCRP / IC50 MDA-MB-231-pcDNA) were 3.79, 3.73 and 6.14, respectively. Also, the “cell cycle arrest phase” value in [4] is “S and G2/M phase arrest”.
As for `O=c1cc(-c2ccc(O)cc2)oc2cc(O[C@@H]3O[C@H](CO)[C@@H](O)[C@H](O)[C@H]3O)cc(O)c12` [Compound 4, Apigenin-7-O-β-D-glucopyranoside], the IC50 in [1], in [10], in test [2], in test [11], in [3] and in test [5] was over 100 µM in each case. In addition, the IC50 was over 100 µM in [6], 10.4 ± 1.17 µM in [7], over 100 µM in [8] and over 100 µM in test [9]. In addition, the Degree of resistance in [11] is given as over 9.62.
The molecule `OO` [H2O2, Hydrogen peroxide] showed an ROS levels in [12] of 94.30%.
In the case of `COc1cc(-c2cc(=O)c3c(O)cc(O[C@@H]4O[C@H](CO)[C@@H](O)[C@H](O)[C@H]4O)cc3o2)ccc1O` [Compound 3, chrysoeriol-7-O-β-D-glucopyranoside], the half-maximal inhibitory concentration (IC50) in [1] is 21.1 ± 0.92 µM; in test [10] it was 30.7 ± 4.04 µM; in test [2], 24.9 ± 2.19 µM; in test [11] it was 18.7 ± 1.25 µM; in test [3], 28.4 ± 1.72 µM; in test [5], over 100 µM. Also, the IC50 is over 100 µM in test [6], 20.8 ± 1.76 µM in test [7], over 100 µM in [8] and 34.2 ± 2.86 µM in test [9]. Besides, in test [11], the Degree of resistance was determined as 0.90. In addition, in [8], the Selectivity index was over 2.92.
Consider `O=c1cc(-c2ccc(O)c(O)c2)oc2cc(O)cc(O)c12` [Compound 6, luteolin], for which the IC50 was 18.9 ± 1.06 µM in test [1]; 28.3 ± 1.07 µM in test [10]; 22.7 ± 2.2 µM in [2]; 27 ± 1.29 µM in test [11]; 30.4 ± 2.55 µM in test [3]; over 100 µM in test [5]. Besides, the half-maximal inhibitory concentration (IC50) in test [6] was over 100 µM; in [7], 11 ± 0.97 µM; in [8], over 100 µM; in [9], 29 ± 1.77 µM. The Degree of resistance in [1] is recorded as 0.83; in test [11] it was 2.46; in [3] it was 1.07. Moreover, the Selectivity index in [8] is listed as over 3.45.
